# Screening results from PubChem.
# An excerpt weighted towards active compounds, which were near 1.7% of everything screened.
# HNF4A DNA FP: change in binding of human HNF4 alpha to DNA; activity change, % at 10 µM; 0.3% of 360,000 active; HNF4a-FITC DNA binding, fluorescence polarization, 1 h; in the data active = activity change above about 30%, passing the limit was not always enough
# IDE act: IDE (human) activation, cell-based. HEK cells, FAbeta-B cleavage, fluorescence polarization; 0% vehicle, 100% cell-free pure enzyme wells. 0.073% of 340,000 active. activation, % at 5.96 µM. P14735;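 active = activation above the mean of all tested compounds plus 3 SD, set per screening campaign, cut at about 17% in these data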
# IDE inh: inhibitors of human insulin-degrading enzyme in cells | P14735 | HEK cells, FAbetaB cleavage, fluorescence polarization | inhibition, % at 5.59 µM | 0.41% of 320,000 active | AID 434962;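 active = percent inhibition above the average of all tested compounds plus 3 SD, set per screening campaign, cut at about 16% in these data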;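 also: IDE supplied by intact live HEK cells; FP after avidin binding of uncleaved biotin substrate so inhibition keeps polarization high; 0% = DMSO wells and 100% = 60 µM reference IDE inhibitor Ii1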
# TPT1 inh: C. albicans TPT1 enzyme inhibition | recombinant caTPT1, FP RNA substrate dephosphorylation | inhibition, % at 5 µM | 0.81% of 300,000 active;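 active = inhibition above the mean of all tested compounds plus 3 SD, set per screening campaign, cut at about 24% in these data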;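 also: plate controls were DMSO alone for no effect and ferristatin control at 100 nM for full effect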
# Rpn11 block: blocks the human proteasome subunit Rpn11 | human 26S proteasome, Ub4-pepOG fluorescence polarization; 20S core pre-blocked with epoxomicin | inhibition, % at 20 µM | 0.59% of 360,000 active | AID 588493;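 active = inhibition at 20 µM, scaled to each plate's controls, above about 33%, limit read from the data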
# Target sequence (O00487 whole entry, looked up): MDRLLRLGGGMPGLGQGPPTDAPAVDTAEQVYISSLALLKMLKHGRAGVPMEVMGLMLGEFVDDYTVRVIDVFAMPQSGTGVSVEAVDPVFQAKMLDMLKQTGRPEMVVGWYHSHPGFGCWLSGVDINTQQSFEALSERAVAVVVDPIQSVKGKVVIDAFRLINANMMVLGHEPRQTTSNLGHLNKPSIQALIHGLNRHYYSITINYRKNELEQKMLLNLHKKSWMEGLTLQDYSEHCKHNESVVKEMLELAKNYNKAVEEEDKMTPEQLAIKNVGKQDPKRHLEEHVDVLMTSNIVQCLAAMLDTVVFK
# CSN inh: blocks human CSN-mediated cullin deneddylation; Purified CSN, SCF-Nedd8-OG deneddylation, fluorescence polarization; Q92905; 0.38% of 360,000 active; AID 651999; inhibition, % at 12.5 µM;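 active = pattern-corrected inhibition above about 35%, with an unprinted fluorescence ratio check between 0.5 and 1.5, limit read from the data, passing the limit was not always enough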;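 also: 0% = enzyme with substrate and 100% = substrate without enzyme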
# Target sequence (Q92905 whole entry, looked up, one chain of several): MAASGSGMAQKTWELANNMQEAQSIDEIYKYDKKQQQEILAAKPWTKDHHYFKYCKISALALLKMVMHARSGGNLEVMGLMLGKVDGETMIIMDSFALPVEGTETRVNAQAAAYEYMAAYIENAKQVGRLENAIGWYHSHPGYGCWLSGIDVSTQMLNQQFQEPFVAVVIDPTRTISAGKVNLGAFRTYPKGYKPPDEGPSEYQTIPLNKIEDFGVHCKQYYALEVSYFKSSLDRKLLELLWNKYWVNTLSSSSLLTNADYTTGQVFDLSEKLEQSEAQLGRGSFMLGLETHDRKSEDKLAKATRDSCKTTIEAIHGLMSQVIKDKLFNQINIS
#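 Assay system: purified human Csn5 enzyme expressed in HEK293T cells; measure: % inhibition; also added: SCFSkp2-Nedd8OG substrate at 10 nM final; technique: fluorescence polarization; times: reaction 90 min, room temperature; medium: Tris buffer pH 7.5, NaCl, DTT, Tween-20, trehalose, ovalbumin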
# TPT1 inh confirm: TPT1 (C. albicans) inhibition, confirmation; shares compounds with TPT1 inh; inhibition, % at 5 µM; 74% of 2,400 active; recombinant caTPT1, fluorescence polarization, RNase T1 coupled;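 active = inhibition above the primary screen limit, the mean inhibition of all tested compounds plus 3 SD, cut at about 25% in these data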
# RNase T1 inh: blocks Aspergillus oryzae RNase T1, a TPT1 counter-screen; shares compounds with TPT1 inh; RNase T1 cleavage, fluorescence polarization, 1536-well; inhibition, % at 5 µM; 83% of 2,400 active; AID 2153;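 active = inhibition above the solvent-only control well mean plus 3 SD, limit set per screening run, cut at about 23% in these data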;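 also: plate controls were DMSO wells with enzyme for no effect and wells without RNase T1 for full effect; inhibitors block cleavage so intact labeled substrate keeps polarization high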
# * = called active by the depositor; . = not tested or not shown; + = active, no number.
SMILES,HNF4A DNA FP,IDE act,IDE inh,TPT1 inh,Rpn11 block,CSN inh,TPT1 inh confirm,RNase T1 inh
COc1ccccc1Cc1c(-c2ccccc2)nc2ccc(Br)cn12,17.3,.,.,.,.,3.7,.,.
O=C(O)c1ccc(N=Nc2c(O)[nH]c3cc(Cl)ccc23)cc1,20.4,-37.1,12.9,29.2*,43.7*,8.8,54.2*,67.2*
Cc1ccc(Cn2cc(/C=N/Nc3ccc([N+](=O)[O-])cn3)c3ccccc32)cc1,53.7*,4.0,-3.4,50.9*,35.4,25.4,34.0*,43.5*
COc1ccc(Cc2c(-c3ccco3)nc3ccc(Br)cn23)c(C)c1,-31.6,.,.,.,-6.3,16.6,.,.
Cn1c(=O)n(C)c2cc(/C=C(/C#N)C(=O)NCc3ccco3)ccc21,-3.4,-0.4,1.3,0.6,-6.3,-3.4,.,.
O=C(O)c1ccc(NS(=O)(=O)/C=C/c2ccccc2)cc1O,3.5,4.2,6.4,24.4*,1.4,-3.4,3.3,5.5
CC(C)c1ccc(OCC(=O)NC2CC(C)(C)NC(C)(C)C2)c(Br)c1,-0.4,5.4,3.0,0.1,4.7,1.6,.,.
Cc1nc2ccccc2nc1OCC(=O)Nc1ccccc1,-0.1,1.5,5.4,95.8*,10.3,0.2,4.2,4.9
O=C(N/N=C/c1cc(Br)cc(Br)c1O)c1cccc(N2CCCC2=O)c1,8.3,4.7,0.2,54.1*,.,0.4,67.7*,73.4*
COC(=O)c1ccc(C(=O)OC)c(NC(=O)Oc2ccccc2)c1,2.2,2.2,8.9,1.6,-8.8,-2.8,.,.
O=C1S/C(=C\c2ccc(N3CCOCC3)o2)C(=O)N1c1ccccc1,-20.3,-20.6,-4.7,+,.,4.3,185.4*,166.4*
Cc1c(NS(=O)(=O)c2cc(C(=O)NCCN(C)C)ccc2Cl)c(=O)n(-c2ccccc2)n1C,-1.2,3.8,-2.1,-1.9,-7.8,2.9,.,.
O=C(NCc1ccc(F)cc1)c1cc(C2CCCN(C(=O)c3ccc4c(c3)CCO4)C2)on1 (stereo not given),1.3,.,.,.,-0.3,0.7,.,.
COc1cc(C(=O)N/N=C/c2sc(=O)n(-c3ccccc3)c2Cl)cc(OC)c1OC,10.6,-2.2,4.1,7.8,21.6,1.9,.,.
O=C1S/C(=C/c2ccc(N3CCOCC3)o2)C(=O)N1Cc1c(F)cccc1Cl,148.9,-53.9,5.1,139.0*,.,-72.0,177.1*,161.8*
COC(=O)Cn1cc(/C=C/c2cc[n+](C)cc2)c2ccccc21,91.6,-5.8,13.8,34.6*,.,68.4,40.5*,48.5*
O=C(CCS(=O)(=O)c1ccccc1)N1CCN(c2ccccc2)CC1,-1.2,6.7,3.9,-0.3,-5.9,0.4,.,.
NS(=O)(=O)c1ccc(-c2ccc(/C=C3\C(=O)Nc4ccccc43)o2)cc1,.,.,-4.5,3.7,.,.,.,.
O=S(=O)(Nc1cc(Cl)ccc1N1CCCCC1)c1cccs1,12.6,-2.1,1.9,48.3*,31.3,7.6,27.7*,35.1*
Cc1[nH]c2ccccc2c1/C=N/n1cnnc1,1.5,-5.5,-2.6,1.4,-3.2,-1.0,.,.
O=C(C[n+]1cccc2ccccc21)c1ccc([N+](=O)[O-])cc1,2.9,1.6,0.6,31.7*,3.5,-1.4,8.5,10.3
O=C(COc1ccccc1[N+](=O)[O-])N/N=C/c1ccc(O)c([N+](=O)[O-])c1,-5.2,4.6,4.0,60.6*,-4.9,0.8,8.8,11.7
CC1=C2C3OC(=O)C(C)C3CCC2(C)C=CC1=NO (stereo not given),0.8,-2.5,.,.,0.0,-3.9,.,.
CC1=CC(=O)c2ccccc2C1=O,-0.1,3.4,1.1,3.7,0.9,0.8,.,.
CCCCc1ccc(C2C(C#N)=C(N)SC(N)=C2C#N)s1,.,.,15.4,136.7*,.,.,63.6*,76.2*
SMILES,HNF4A DNA FP,IDE act,IDE inh,TPT1 inh,Rpn11 block,CSN inh,TPT1 inh confirm,RNase T1 inh
CN(C)CCN1C(=O)C(O)=C(C(=O)c2cc3ccccc3o2)C1c1ccc(N(C)C)cc1 (stereo not given),0.0,-4.8,12.7,31.6*,30.6,3.0,21.1,34.8*
O=C(Cn1nnc(-c2ccc(Cl)cc2)n1)N1CCN(C(=O)c2ccco2)CC1,-2.5,5.4,-2.5,.,1.4,-6.0,.,.
CCOC(=O)c1sc(Nc2ccccc2)nc1C,-1.0,4.0,7.0,-5.6,-2.6,-1.7,.,.
COc1ccc(-n2nc3c(N4CCC(C(=O)NCCc5ccco5)CC4)nnc(C)c3c2C)cc1,-0.2,3.3,1.1,2.6,12.0,10.8,.,.
CCCc1nnc(NC(=O)Nc2ccc(OC)cc2)s1,-1.1,-5.4,-0.3,1.9,1.8,-0.6,.,.
Cc1c(/C=N\NC(=O)C2COc3ccccc3O2)c2ccccc2n1C (stereo not given),-0.9,1.8,4.2,51.2*,-6.1,3.9,4.0,3.8
COc1ccc(/C=C2\Oc3cc(OCC(=O)N4CCC(C(=O)O)CC4)ccc3C2=O)c(OC)c1,37.5,28.8*,-15.4,65.1*,.,23.2,90.2*,98.4*
O=[N+]([O-])c1ccc(Cl)c(C[n+]2cccc3ccccc32)c1,3.5,3.8,2.1,58.9*,38.0,5.9,11.5,19.0
C#CCOCCOCCOCCNc1nc(N2CCN(C(=O)CCCCCCCCCCNC(=O)Cn3cc(C[C@@H](C)O)nn3)CC2)nc(N2CCN(C(=O)CCCCCCCCCCNC(=O)[C@H](CCCCN)n3cc(CCCC(=O)O)nn3)CC2)n1,3.5,3.2,7.0,3.7,-1.5,5.2,.,.
CCOc1ccc2nc(N3C(=O)/C(=C/c4ccccc4)NC3=S)sc2c1,-0.6,-1.4,-0.5,25.7*,.,19.4,35.3*,45.1*
CCC(=O)N1CCC1(C)C(=O)NS(=O)(=O)c1cccc(C#N)c1 (stereo not given),2.6,.,.,.,-15.5,2.3,.,.
COc1cc2cc(CCCOC(=O)c3ccc4c(c3)OCO4)oc(=O)c2cc1OC,-5.9,1.8,0.7,.,0.2,-5.7,.,.
O=C(NCCc1c[nH]c2ccccc12)C(=O)NCC(c1ccco1)N1CCN(c2ccccc2F)CC1 (stereo not given),1.7,0.8,-1.3,50.8*,0.7,-3.7,1.8,5.4
Cc1ccc(OCCN2CCC2(C)C(=O)NCc2ccc(C(F)(F)F)cc2)cc1 (stereo not given),2.3,.,.,.,2.9,-1.8,.,.
Cc1ccc(C(=O)NN2C(=O)/C(=C/c3cn(C)c4ccccc34)SC2=S)cc1,75.3,-18.3,3.4,160.4*,-80.0,21.7,80.5*,86.0*
